Assay results published in ChEMBL document CHEMBL1126809, “Effects of solvation on the ionization and conformation of raclopride and other antidopaminergic 6-methoxysalicylamides: insight into the pharmacophore” (J Med Chem, 1993).

What was measured:
[1] = Dissociation constants determined by potentiometry at 25 degree celsius (phenolic group); assay type: physicochemical
Outline: (§1)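 Potentiometric titration at 25 ± 1 °C with ionic strength held at 0.1 M by KCl. Excess HCl added, then back-titrated with 0.01 N NaOH. Curves run in triplicate. pKa derived by non-logarithmic linearization of the titration curve, corrected for dilution during titration.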

[2] = Dissociation constants determined by potentiometry at 25 degree celsius (Amino group); assay type: physicochemical; outline: as §1
[3] = The isoelectric point (pI) as the arithmetic mean of pKa1 and pKa2; assay type: physicochemical
[4] = Percent of zwitter ion formed, was determined at pH 7.4; assay type: ADME

| SMILES | PKa1 [1] | PKa2 [2] | pI [3] | Z [4] |
| --- | --- | --- | --- | --- |
| CCc1cc(CC)c(OC)c(C(=O)NC[C@@H]2CCCN2CC)c1O | 7.28 | 9.55 | 8.42 | 56% |
| CCN1CCC[C@H]1CNC(=O)c1c(O)c(Br)cc(Br)c1OC | 5.94 | 9.18 | 7.56 | 95% |
| CCc1cc(Cl)c(OC)c(C(=O)NC[C@@H]2CCCN2CC)c1O [ETICLOPRIDE] | 6.93 | 9.67 | 8.3 | 74% |
| COc1c(Cl)cc(Cl)c(O)c1C(=O)NC1CCN(C)CC1 | 5.96 | 9.12 | 7.54 | 95% |
| CCc1cc(Cl)c(O)c(C(=O)NC[C@@H]2CCCN2CC)c1OC | 6.88 | 9.6 | 8.24 | 76% |

Further lines, results first:

| PKa1 [1] | PKa2 [2] | pI [3] | Z [4] | SMILES |
| --- | --- | --- | --- | --- |
| 8.71 | 9.57 | 9.14 | 5% | CCc1ccc(OC)c(C(=O)NC[C@@H]2CCCN2CC)c1O |
| 5.81 | 9.21 | 7.51 | 96% | CCN1CCC[C@H]1CNC(=O)c1c(O)c(Cl)cc(Cl)c1OC [RACLOPRIDE] |
| 7.13 | 9.66 | 8.4 | 65% | CCN1CCC[C@H]1CNC(=O)c1c(OC)ccc(Cl)c1O |
| 8.7 | 9.56 | 9.13 | 5% | CCN1CCC[C@H]1CNC(=O)c1c(O)cccc1OC |
| 5.81 | 9.16 | 7.49 | 96% | CCN1CCC[C@H]1CNC(=O)c1c(OC)ccc([N+](=O)[O-])c1O |
